Reference: ChEMBL document CHEMBL1132202, “2-Amino-3-substituted-6-[(E)-1-phenyl-2-(N-methylcarbamoyl)vinyl]imid azo[1,2-a]pyridines as a novel class of inhibitors of human rhinovirus: stereospecific synthesis and antiviral activity” (J Med Chem, 1999)
Converted amounts (≈) assume the structure as drawn.

Tests used:
[1] = Compound was measured for inhibition on Human Rhinovirus-14 by using CPE/XTT assay (Antiviral activity); format: functional, Human rhinovirus sp.
Method in brief: (§1)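 CPE assay run per an earlier protocol, except that surviving host cells were quantified with XTT as substrate rather than crystal violet staining. The same assay gave the cellular toxicity TC50. Control samples without drug received 0.1% DMSO.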

[2] = Compound was evaluated for cellular toxicity in on Human Rhinovirus-14 by using CPE/XTT assay (cytopathic effect assay); details: human rhinovirus sp.; read-out: TC50 (the source's name); method in brief: as §1
[3] = Ratio of TC50 value to the IC50 value measured on rhinovirus-14 by using CPE/XTT assay.; format: functional
Method in brief: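 Cytopathic-effect assay run per an earlier method, except that surviving host cells were quantified by XTT reduction instead of crystal violet staining. General cellular toxicity was taken as TC50, and the ratio was TC50 divided by IC50. No-drug controls received 0.1% DMSO.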

[4] = Compound was measured for inhibition on Human Rhinovirus-14 by using PRA assay (Antiviral activity); format: functional, Human rhinovirus sp.
Method in brief: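 H-HeLa cells grown in 60-mm dishes at 37 °C in MEM with 10% newborn calf serum and 1% nonessential amino acids. Overlay contained varied compound concentrations. Incubated 35 °C for 48 h, fixed with 10% formalin, stained with 0.5% crystal violet, plaques counted. Duplicate wells averaged vs DMSO controls. IC50 (50% plaque inhibition) by Reed-Muench from linear region of the curve.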

Structure (SMILES)	IC50 [1] [µg/mL]	CC50 [2] [µg/mL]	TC50/IC50 [3]	IC50 [4] [µg/mL]
CNC(=O)/C=C(\c1ccccc1)c1ccc2nc(N)c(SC(C)C)n2c1	0.21 (≈ 0.573 µM)	10 (≈ 27.3 µM)	48	0.17 (≈ 0.464 µM)
CNC(=O)/C=C(\c1ccccc1)c1ccc2nc(N)c(I)n2c1				> 3.2
CNC(=O)/C=C(\c1ccccc1)c1ccc2nc(N)cn2c1				> 10
CNC(=O)/C=C(\c1ccccc1)c1ccc2nc(N)c(-c3ccc(F)cc3C(F)(F)F)n2c1	0.48 (≈ 1.06 µM)	> 10	>21	0.44 (≈ 0.968 µM)
CNC(=O)/C=C(\c1ccccc1)c1ccc2nc(N)c(S(=O)(=O)C(C)C)n2c1				0.64 (≈ 1.61 µM)
CNC(=O)/C=C(\c1ccccc1)c1ccc2nc(N)c(-c3cc(F)ccc3F)n2c1	0.16 (≈ 0.396 µM)	4.87 (≈ 12 µM)	30	0.18 (≈ 0.445 µM)
CNC(=O)/C=C(\c1ccccc1)c1ccc2nc(N)c(-c3ccccc3)n2c1	0.3 (≈ 0.814 µM)	5.03 (≈ 13.7 µM)	17	0.27 (≈ 0.733 µM)
CNC(=O)/C=C(\c1ccccc1)c1ccc2nc(N)c(-c3ccc(F)c(F)c3F)n2c1	0.21 (≈ 0.497 µM)	6.98 (≈ 16.5 µM)	33	0.17 (≈ 0.402 µM)
